This is an account of results in ChEMBL document CHEMBL2331556, “Evidence for the involvement of descending pain-inhibitory mechanisms in the antinociceptive effect of hecogenin acetate” (J Nat Prod, 2013).

Structures are written as SMILES. Activity calls are given as the source filed them.

In data set [1] the test system is Mus musculus. As to the kind of experiment: Antinociceptive activity in Swiss webster mouse assessed as increase in latency response at 5 mg/kg sc administered 40 mins prior to test measured for 3 hrs by warm water-tail flick test. In kind it is functional, organism-based. More on the design: dose 5 mg/kg. Summed up: (§1)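 Mice habituated to a restraint cylinder 20 min/day for 5 days. Tail tip (2 cm) immersed in 50 ± 0.5 °C water; tail-withdrawal latency recorded, 16 s cut-off. Latency taken at baseline and up to 7 h after dosing. Vehicle Tween 20 5%. Means ± SEM, n = 6 mice/group; repeated-measures two-way ANOVA with Bonferroni post hoc.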

Data set [2] has as its system Mus musculus. As to the kind of experiment: Toxicity in Swiss webster mouse assessed as decrease in time stayed on rotarod at 10 mg/kg, ip measured after 30 mins by rotarod test. As to conditions: in vivo, 0.5 h. More on the design: dose 10 mg/kg, route intraperitoneal. The data set is classed as organism-based. (In general: Falling from the rotarod earlier than controls is read as motor impairment.)

Data set [3] relates to Mus musculus. As to the kind of experiment: Toxicity in Swiss webster mouse assessed as effect on motor performance at 40 mg/kg, ip measured after 30 mins by rotarod test. The data set is classed as organism-based. More on the design: dose 40 mg/kg, route intraperitoneal. As to conditions: in vivo, 0.5 h. The essentials:
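Rotarod. Mice pre-selected 24 h earlier; those failing to stay on the bar for two consecutive 120 s periods were excluded. Dosing ip: test agent 40 mg/kg, or vehicle (Tween 20 5%, 200 μL). Time on rod recorded up to 120 s and reported as group mean time (s). n = 6/group; ANOVA with Tukey post hoc.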

Data set [4] deals with Mus musculus. The data set is described as follows: Antinociceptive activity in ip dosed Swiss webster mouse assessed as increase in latency response […] by warm water-tail flick test. The data set is classed as functional, organism-based. (In general: In hot-plate and tail-flick tests a longer latency is read as antinociception.)
Data set [5] concerns Mus musculus. As to the kind of experiment: Antinociceptive activity in Swiss webster mouse assessed as latency response at 40 mg/kg, ip administered 15 mins after 5 mg/kg, ip nonselective opioid receptor antagonist, naloxone challenge measured up to 7 hrs by warm water-tail flick test. The data set is classed as functional, organism-based. The essentials:
as §1

Data set [6] concerns Mus musculus. As to the kind of experiment: Antinociceptive activity in Swiss webster mouse assessed as latency response at 40 mg/kg, ip administered 30 mins after 2 mg/kg, ip KATP channel blocker, glibenclamide challenge measured up to 7 hrs by warm water-tail flick test. The data set is classed as functional, organism-based. Summed up: as §1
The test system of data set [7] is Mus musculus. As to the kind of experiment: Antinociceptive activity in Swiss webster mouse assessed as latency response at 40 mg/kg, ip administered 5 mins after 3 mg/kg, sc delta-opioid receptor antagonist, naltrindole challenge measured up to 7 hrs by warm water-tail flick test. The data set is classed as functional, organism-based. The essentials:
as §1

Data set [8] concerns Mus musculus. As to the kind of experiment: Antinociceptive activity in Swiss webster mouse assessed as latency response at 40 mg/kg, ip administered 15 mins after 0.5 mg/kg, sc kappa-opioid receptor antagonist, nor-BNI challenge measured up to 7 hrs by warm water-tail flick test. In kind it is functional, organism-based. The essentials:
as §1

For data set [9], the system named is Mus musculus. The data set is described as follows: Antinociceptive activity in Swiss webster mouse assessed as latency response at 40 mg/kg, ip administered 30 mins prior to 1 mg/kg, ip mu-opioid receptor antagonist, CTOP challenge measured up to 7 hrs by warm water-tail flick test. In kind it is functional, organism-based. Summed up:
as §1

Data set [10] concerns Mus musculus. As to the kind of experiment: Activation of neurons in Swiss webster mouse periaqueductal gray assessed as increase in number of Fos-positive cells at 5 to 40 mg/kg, ip measured after 2 hrs by immunohistochemical analysis. In kind it is functional, organism-based. The essentials: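 Mice given 5, 10, 20 or 40 mg/kg ip or vehicle, perfused 2 h later. Frozen 20 μm transverse periaqueductal gray sections: PBS washes, 0.1 M glycine, blocked in 1% BSA, overnight rabbit anti-Fos, then 1 h Alexa Fluor 594 anti-rabbit. No-primary control included. Fos-positive cells counted; n = 6/group; ANOVA with Tukey post hoc.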

For `CN1CC[C@]23c4c5ccc(O)c4O[C@H]2[C@@H](O)C=C[C@H]3[C@H]1C5`, the result in the data set with Mus musculus [1] was Active.

As for `CN1C(=O)CN=C(c2ccccc2)c2cc(Cl)ccc21` [DIAZEPAM], in the data set on Mus musculus [2], the Activity entry is reported as “Toxic”.

For `CC(=O)O[C@H]1CC[C@@]2(C)[C@@H](CC[C@@H]3[C@@H]2CC(=O)[C@]2(C)[C@@H]4[C@H](C[C@@H]32)O[C@]2(CC[C@@H](C)CO2)[C@H]4C)C1` [HECOGENIN ACETATE], the values for the Activity entry in the data set with Mus musculus [3] and in the data set on Mus musculus [4] were “Non-toxic” and “Dose-dependent effect”, respectively. In addition, the result with Mus musculus [5], in the data set on Mus musculus [6], in the data set on Mus musculus [7], with Mus musculus [8] and with Mus musculus [9] was inactive. For the same molecule, the result in the data set with Mus musculus [10] was Active.
